Test results: ChEMBL document CHEMBL1127783, “Sugar-linked dithiocarbamates as modulators of metabolic and genotoxic properties of N-nitroso compounds” (J Med Chem, 1994)
Values joined by “and” are separate entries in the source; they are usually repeats but may differ in a detail not shown here. Equal entries are not always repeated.

Experiments:
Rattus norvegicus [1] = experiment: Tested for area under the curve (AUC) after intravenous bolus administration of 100 mg/kg in rat 1; format: ADME, organism-based; design: dose 100 mg/kg, route intravenous; settings: in vivo
Procedure, shortened: (§1)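 Rats (two per compound) were catheterised in the jugular vein under chloral hydrate. A 100 mg/kg iv bolus was given through the catheter, followed by a saline rinse. Serial blood samples (250–300 μL) were collected into heparinized tubes and centrifuged for plasma. Each rat's plasma concentration–time data were fitted by nonlinear regression to a compartment model to derive AUC, MRT, CL, Vss and phase half-lives. Body weight was recorded for each rat.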

Rattus norvegicus [2] = experiment: Tested for area under the curve (AUC) after intravenous bolus administration of 100 mg/kg in rat 2; format: ADME, organism-based; design: dose 100 mg/kg, route intravenous; settings: in vivo; procedure, shortened: as §1
Rattus norvegicus [3] = experiment: Tested for total body clearance (CL) after intravenous bolus administration of 100 mg/kg in rat 1; format: ADME, organism-based; design: dose 100 mg/kg, route intravenous; settings: in vivo; procedure, shortened: as §1
Rattus norvegicus [4] = experiment: Tested for total body clearance (CL) after intravenous bolus administration of 100 mg/kg in rat 2; format: ADME, organism-based; design: dose 100 mg/kg, route intravenous; settings: in vivo; procedure, shortened: as §1
Rattus norvegicus [5] = experiment: Tested for body weight after intravenous bolus administration of 100 mg/kg in rat 1; format: ADME, organism-based; design: dose 100 mg/kg, route intravenous; settings: in vivo; procedure, shortened: as §1
Rattus norvegicus [6] = experiment: Tested for body weight after intravenous bolus administration of 100 mg/kg in rat 2; format: ADME, organism-based; design: dose 100 mg/kg, route intravenous; settings: in vivo; procedure, shortened: as §1
Rattus norvegicus [7] = experiment: Tested for mean residence time (MRT) after intravenous bolus administration of 100 mg/kg in rat 1; format: ADME, organism-based; design: dose 100 mg/kg, route intravenous; settings: in vivo; procedure, shortened: as §1
Rattus norvegicus [8] = experiment: Tested for mean residence time (MRT) after intravenous bolus administration of 100 mg/kg in rat 2; format: ADME, organism-based; design: dose 100 mg/kg, route intravenous; settings: in vivo; procedure, shortened: as §1
[9] = Tested for the half life period in phosphate buffer at pH of 7.4; Stable; format: ADME; settings: pH 7.4
[10] = Tested for the half life period in alpha glucosidase at pH of 7.4; 9-18 days; format: ADME; settings: pH 7.4
Rattus norvegicus [11] = experiment: Tested for steady state volume of distribution (Vss) after intravenous bolus administration of 100 mg/kg in rat 1; format: ADME, organism-based; design: dose 100 mg/kg, route intravenous; settings: in vivo; procedure, shortened: as §1
Rattus norvegicus [12] = experiment: Tested for steady state volume of distribution (Vss) after intravenous bolus administration of 100 mg/kg in rat 2; format: ADME, organism-based; design: dose 100 mg/kg, route intravenous; settings: in vivo; procedure, shortened: as §1
[13] = Tested for half -life alpha after intravenous bolus administration of 100 mg/kg in rat 1; format: ADME, organism-based; design: dose 100 mg/kg, route intravenous; settings: in vivo, read-out: T1/2 alpha; procedure, shortened: as §1
[14] = Tested for half -life alpha after intravenous bolus administration of 100 mg/kg in rat 2; format: ADME, organism-based; design: dose 100 mg/kg, route intravenous; settings: in vivo, read-out: T1/2 alpha; procedure, shortened: as §1
Rattus norvegicus [15] = experiment: Tested for half life beta after intravenous bolus administration of 100 mg/kg in rat 1; format: ADME, organism-based; design: dose 100 mg/kg, route intravenous; settings: in vivo; procedure, shortened: as §1
[16] = Tested for half life beta after intravenous bolus administration of 100 mg/kg in rat 2; format: ADME, organism-based; design: dose 100 mg/kg, route intravenous; settings: in vivo, read-out: T1/2 beta; procedure, shortened: as §1
[17] = Tested for half life gamma after intravenous bolus administration of 100 mg/kg in rat 1; format: ADME, organism-based; design: dose 100 mg/kg, route intravenous; settings: in vivo, read-out: T1/2 gamma; procedure, shortened: as §1
[18] = Tested for half life gamma after intravenous bolus administration of 100 mg/kg in rat 2; format: ADME, organism-based; design: dose 100 mg/kg, route intravenous; settings: in vivo, read-out: T1/2 gamma; procedure, shortened: as §1
Rattus norvegicus [19] = species on record: Rattus norvegicus; experiment: Tested in vitro for N-nitrosodimethylamine (NDMA) demethylase activity at 0.1 mM for 0 mM concentration of acetaldehyde; format: functional
Procedure, shortened: (§2)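 Liver microsomal fraction from untreated male Sprague–Dawley rats with NADPH-generating system. NDMA substrate 0.1–1 mM; test compound 2–20 mM or DDTC 2 mM added. Formaldehyde and acetaldehyde formed measured as (2,4-dinitrophenyl)hydrazones. Mean ± SD of three separate experiments.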

Rattus norvegicus [20] = species on record: Rattus norvegicus; experiment: Tested in vitro for N-nitrosodimethylamine (NDMA) demethylase activity at 0.1 mM for 2 mM concentration of acetaldehyde; format: functional; procedure, shortened: as §2
Rattus norvegicus [21] = species on record: Rattus norvegicus; experiment: Tested in vitro for N-nitrosodimethylamine (NDMA) demethylase activity at 0.5 mM for 2 mM concentration of acetaldehyde; format: functional; procedure, shortened: as §2
Rattus norvegicus [22] = species on record: Rattus norvegicus; experiment: Tested in vitro for N-nitrosodimethylamine (NDMA) demethylase activity at 1 mM for 2 mM concentration of acetaldehyde; format: functional; procedure, shortened: as §2
Rattus norvegicus [23] = species on record: Rattus norvegicus; experiment: Tested in vitro for N-nitrosodimethylamine (NDMA) demethylase activity at 2 mM for 0 mM concentration of acetaldehyde; format: functional; procedure, shortened: as §2
Rattus norvegicus [24] = species on record: Rattus norvegicus; experiment: Tested in vitro for N-nitrosodimethylamine (NDMA) demethylase activity at 2 mM for 2 mM concentration of acetaldehyde; format: functional; procedure, shortened: as §2
Rattus norvegicus [25] = species on record: Rattus norvegicus; experiment: Tested in vitro for N-nitrosodimethylamine (NDMA) demethylase activity at 0.1 mM for 0 mM concentration of formaldehyde; format: functional; procedure, shortened: as §2
Rattus norvegicus [26] = species on record: Rattus norvegicus; experiment: Tested in vitro for N-nitrosodimethylamine (NDMA) demethylase activity at 0.1 mM for 2 mM concentration of formaldehyde; format: functional; procedure, shortened: as §2
Rattus norvegicus [27] = species on record: Rattus norvegicus; experiment: Tested in vitro for N-nitrosodimethylamine (NDMA) demethylase activity at 0.5 mM for 2 mM concentration of formaldehyde; format: functional; procedure, shortened: as §2
Rattus norvegicus [28] = species on record: Rattus norvegicus; experiment: Tested in vitro for N-nitrosodimethylamine (NDMA) demethylase activity at 1 mM for 2 mM concentration of formaldehyde; format: functional; procedure, shortened: as §2
Rattus norvegicus [29] = species on record: Rattus norvegicus; experiment: Tested in vitro for N-nitrosodimethylamine (NDMA) demethylase activity at 2 mM for 0 mM concentration of formaldehyde; format: functional; procedure, shortened: as §2
Rattus norvegicus [30] = species on record: Rattus norvegicus; experiment: Tested in vitro for N-nitrosodimethylamine (NDMA) demethylase activity at 2 mM for 2 mM concentration of formaldehyde; format: functional; procedure, shortened: as §2
Rattus norvegicus [31] = species on record: Rattus norvegicus; experiment: Tested in vitro for N-nitrosodimethylamine (NDMA) demethylase activity at 2 mM for 20 mM concentration of formaldehyde; format: functional; procedure, shortened: as §2
Rattus norvegicus [32] = species on record: Rattus norvegicus; experiment: Tested in vitro for N-nitrosodimethylamine (NDMA) demethylase activity at 2 mM for 5 mM concentration of formaldehyde; format: functional; procedure, shortened: as §2
Rattus norvegicus [33] = experiment: Tested for cumulative urinary excretion following intravenous bolus dose of 100 mg/kg in rat at 8-24 h was recovered; format: functional, Urine
Procedure, shortened: (§3)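 Rats (five per group) were given a single 100 mg/kg dose ip or as an iv bolus. Each was housed alone in a metabolism cage, and urine was collected over 0–8 h and 8–24 h. Parent compound and the monosaccharide-linked metabolite in urine were quantified and reported as cumulative % of dose, mean ± SD.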

Rattus norvegicus [34] = experiment: Tested for cumulative urinary excretion following intraperitoneal dose of 100 mg/kg in rat at 0-8 h; format: functional, Urine; procedure, shortened: as §3
Rattus norvegicus [35] = experiment: Tested for cumulative urinary excretion following intraperitoneal dose of 100 mg/kg in rat at 0-8 hr was recovered; format: functional, Urine; procedure, shortened: as §3
Rattus norvegicus [36] = experiment: Tested for cumulative urinary excretion following intraperitoneal dose of 100 mg/kg in rat at 8-24 h; format: functional, Urine; procedure, shortened: as §3
Rattus norvegicus [37] = experiment: Tested for cumulative urinary excretion following intraperitoneal dose of 100 mg/kg in rat at 8-24 hr was recovered; format: functional, Urine; procedure, shortened: as §3
Rattus norvegicus [38] = experiment: Tested for cumulative urinary excretion following intravenous bolus dose of 100 mg/kg in rat at 0-8 h; format: functional, Urine; procedure, shortened: as §3
Rattus norvegicus [39] = experiment: Tested for cumulative urinary excretion following intravenous bolus dose of 100 mg/kg in rat at 0-8 hr was recovered; format: functional, Urine; procedure, shortened: as §3
Rattus norvegicus [40] = experiment: Tested ex vivo for analysis of DNA single-strand breaks in primary rat hepatocyte by oral treatment of NDEA during first gavage; format: functional
Rattus norvegicus [41] = experiment: Tested ex vivo for analysis of DNA single-strand breaks in primary rat hepatocyte by oral treatment of NDEA during second gavage, 2 hr after first gavage.; format: functional
Procedure, shortened: (§4)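 Fasted rats given a first gavage of 0.5 mmol/kg test agent or saline, then NDEA (1.4 mg/kg) or saline by a second gavage 2 h later, both in 10 mL NaCl/kg. At 1 h after the second gavage, hepatocytes were isolated by two-step in situ perfusion under metophane anaesthesia. Alkaline filter elution: 1.5 × 10⁶ cells/filter, lysis at pH 10 with SDS/proteinase K, ten elution fractions, DNA measured by Hoechst 33258 fluorescence. Readout is control minus treated % DNA retained on filter; n = 6.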

Rattus norvegicus [42] = experiment: Tested ex vivo for analysis of DNA single-strand breaks in primary rat hepatocyte by oral treatment of NaCl during second gavage, 2 hr after first gavage.; format: functional; procedure, shortened: as §4
[43] = Tested for the half life period in beta glucosidase at pH of 7.4; 6-12 days; format: ADME; settings: pH 7.4
Rattus norvegicus [44] = experiment: Tested ex vivo for analysis of DNA single-strand breaks in primary rat hepatocyte by oral treatment of NaCl during first gavage; format: functional; procedure, shortened: as §4
Rattus norvegicus [45] = experiment: Tested for cumulative urinary excretion following intravenous bolus dose of 100 mg/kg in rat at 8-24 h; format: functional, Urine; procedure, shortened: as §3
Rattus norvegicus [46] = species on record: Rattus norvegicus; experiment: Tested in vitro for N-nitrosodimethylamine (NDMA) demethylase activity at 2 mM for 5 mM concentration of acetaldehyde; format: functional; procedure, shortened: as §2

`CCN(CC)C(=S)SC1OC(CO)C(O)C(O)C1O` (stereo not given) gave an AUC (Rattus norvegicus [1]) of 17.6 uM min l-1, an AUC (Rattus norvegicus [2]) of 11.4 uM min l-1 and a Clearance (Rattus norvegicus [3]) of 25.5 mL/min/kg. For the same compound, the Clearance (Rattus norvegicus [4]) was 42.1 mL/min/kg, the Body weight (Rattus norvegicus [5]) was 140 g and the Body weight (Rattus norvegicus [6]) was 150 g. For the same compound, the MRT (Rattus norvegicus [7]) was 59.8 min, the MRT (Rattus norvegicus [8]) was 43.8 min and the T1/2 [9] was “Stable”. For the same compound, the half-life [10] was 216 h, the Vss (Rattus norvegicus [11]) was 0.1526 L/kg and the Vss (Rattus norvegicus [12]) was 0.1848 L/kg. For the same compound, the half-life [13] was 3.7 min, the half-life [14] was 5.2 min and the T1/2 beta (Rattus norvegicus [15]) was 19.3 min. The half-life [16] was 23.6 min, the half-life [17] was 88.8 min and the half-life [18] was 129 min. The Acetaldehyde (Rattus norvegicus [19]) was 0 nM (mg of protein)-1, the Acetaldehyde (Rattus norvegicus [20]) was 10.9 nM (mg of protein)-1 and the Acetaldehyde (Rattus norvegicus [21]) was 8.5 nM (mg of protein)-1. The Acetaldehyde (Rattus norvegicus [22]) was 4.3 nM (mg of protein)-1, the Acetaldehyde (Rattus norvegicus [23]) was 0 nM (mg of protein)-1 and the Acetaldehyde (Rattus norvegicus [24]) was 13.8 nM (mg of protein)-1 and 31.5 nM (mg of protein)-1. The Formaldehyde (Rattus norvegicus [25]) was 4.6 nM (mg of protein)-1, the Formaldehyde (Rattus norvegicus [26]) was 1.2 nM (mg of protein)-1 and the Formaldehyde (Rattus norvegicus [27]) was 9 nM (mg of protein)-1. For the same compound, the Formaldehyde (Rattus norvegicus [28]) was 6.2 nM (mg of protein)-1, the Formaldehyde (Rattus norvegicus [29]) was 15 nM (mg of protein)-1 and the Formaldehyde (Rattus norvegicus [30]) was 14.7 nM (mg of protein)-1. For the same compound, the Formaldehyde (Rattus norvegicus [31]) was 1.5 nM (mg of protein)-1, the Formaldehyde (Rattus norvegicus [32]) was 11.9 nM (mg of protein)-1 and the Excretion (Rattus norvegicus [33]) was 1.2 % of dose. For the same compound, the Excretion (Rattus norvegicus [34]) was 31.2 % of dose, the Excretion (Rattus norvegicus [35]) was 21 % of dose and the Excretion (Rattus norvegicus [36]) was 2.2 % of dose. The Excretion (Rattus norvegicus [37]) was 1 % of dose, the Excretion (Rattus norvegicus [38]) was 34.5 % of dose and the Excretion (Rattus norvegicus [39]) was 13.1 % of dose. It also gave a DNA on filter (Rattus norvegicus [40]) of 74, a Viability (Rattus norvegicus [40]) of 92% and a DNA on filter (Rattus norvegicus [41]) of 77. For the same compound, the Viability (Rattus norvegicus [41]) was 106%, the DNA on filter (Rattus norvegicus [42]) was 58 and the Viability (Rattus norvegicus [42]) was 100%. It also gave a half-life [43] of 144 h, a DNA on filter (Rattus norvegicus [44]) of 60 and a Viability (Rattus norvegicus [44]) of 82%. The Excretion (Rattus norvegicus [45]) was 1.5 % of dose and the Acetaldehyde (Rattus norvegicus [46]) was 25.9 nM (mg of protein)-1.
